Series [1] can be described thus: Selectivity index, ratio of IC50 for rat L6 cells to IC50 for Leishmania amazonensis. It is filed as toxicity, cell-based. The following applies: read-out: Ratio IC50. The method in brief:
(§1)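 SI is the IC50 in cultured L6 rat myoblasts (3-day drug exposure, Alamar blue viability) divided by the parasite IC50. Parasite assays used serial dilutions at 37°C. T. cruzi: intracellular, 4 days, β-galactosidase read-out with CPRG. T. b. rhodesiense: axenic, 3 days, Alamar blue. P. falciparum: 3 days, hypoxanthine incorporation. L. amazonensis: intracellular.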

Series [2] relates to Trypanosoma brucei rhodesiense. The series is described as follows: Antiparasitic activity against Trypanosoma brucei rhodesiense STIB900 trypomastigotes after 3 days by Alamar blue assay. It is filed as functional, organism-based. The following applies: STIB900, 72 h. The method in brief:
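Axenic trypomastigote bloodstream forms, strain STIB900, exposed to serial drug dilutions for 3 days at 37°C. Viability read by Alamar blue.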
For orientation: Alamar Blue is a resazurin reagent that responds to reducing activity.

A short description of series [3]: Selectivity index, ratio of IC50 for rat L6 cells to IC50 for Trypanosoma brucei rhodesiense STIB900 trypomastigotes. It is filed as toxicity, cell-based. The following applies: read-out: Ratio IC50. The method in brief: as §1
Series [4] relates to Plasmodium falciparum. Nature of the series: Antiparasitic activity against chloroquine-resistant Plasmodium falciparum K1 after 3 days by [3H]-hypoxanthine incorporation assay. The format is functional, organism-based. In short, it runs like this:
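Erythrocytic-stage parasites exposed to serial drug dilutions at 37°C for 3 days; viability read by tritium-labelled hypoxanthine incorporation.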

The nature of series [5]: Selectivity index, ratio of IC50 for rat L6 cells to IC50 for chloroquine-resistant Plasmodium falciparum K1. The format is toxicity, cell-based. The following applies: read-out: Ratio IC50. The method in brief:
as §1

The subject of a further series is L6. Nature of the series: Cytotoxicity against rat L6 cells after 3 days by Alamar blue assay. It is filed as cell-based. The following applies: L6, 72 h. The method in brief: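 L6 rat myoblast cells cultured with compound for 3 days. Viability measured by Alamar blue.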
In series [6] the test system is Trypanosoma cruzi. Nature of the series: Antiparasitic activity against Trypanosoma cruzi Tulahen LacZ/C4 amastigotes after 4 days by beta-galactosidase reporter gene assay. The format is functional, organism-based. The following applies: Tulahen LacZ/C4, 96 h. In short, it runs like this: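 Intracellular amastigotes of strain Tulahen LacZ/C4 given serial drug dilutions for 4 days at 37°C. The endpoint is the β-galactosidase reporter, read as a colour change after adding CPRG substrate.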
In general terms: Reporter assays use an easily measured gene product as a stand-in for the process of interest.

A short description of series [7]: Selectivity index, ratio of IC50 for rat L6 cells to IC50 for Trypanosoma cruzi Tulahen LacZ/C4 amastigotes. The format is toxicity, cell-based. The following applies: read-out: Ratio IC50. In short, it runs like this:
as §1

Series [8] concerns Plasmodium falciparum. The series is described as follows: Ratio of pentamidine IC50 to compound IC50 for chloroquine-resistant Plasmodium falciparum K1. It is filed as functional.
Series [9] relates to Trypanosoma cruzi. Nature of the series: Ratio of benznidazole IC50 to compound IC50 for Trypanosoma cruzi Tulahen LacZ/C4 amastigotes. The format is functional.
The test system of a further series is Leishmania amazonensis. The series is described as follows: Antiparasitic activity against Leishmania amazonensis infected in CD-1 mouse macrophages after 72 hrs by spectrophotometric analysis. The format is functional, organism-based.

As to `CNc1nc(C(=N)Nc2ccc(-c3ccc(-c4ccc(NC(=N)c5csc(NC)n5)cc4OC(C)C)o3)c(OC(C)C)c2)cs1`, the selectivity ratio in [1] was found to be 2.67; in [3] it was 8.69; in [5], 25.8; in series [7], 0.35. Also, the IC50 (usually the concentration that gives 50% inhibition) in [2] amounted to 92 nM; with Plasmodium falciparum [4] it was 31 nM; in the series on L6 it was 800 nM; with Trypanosoma cruzi [6] it was 2300 nM.

Take `CC(C)Oc1cc(NC(=N)c2ccc[nH]2)ccc1-c1ccc(-c2ccc(NC(=N)c3ccc[nH]3)cc2OC(C)C)o1`: the selectivity ratio worked out at 1.11 in series [1], 8.69 in series [3], 40 in series [5] and 0.24 in [7]. Besides, the IC50 in series [2] came out at 115 nM; in the series on Plasmodium falciparum [4], 25 nM; in the series on L6, 1000 nM; in the series on Trypanosoma cruzi [6] it was 4100 nM.

With `CC(C)Oc1cc(NC(=N)c2ccccn2)ccc1-c1ccc(-c2ccc(NC(=N)c3ccccn3)cc2OC(C)C)o1`, the selectivity ratio turned out to be 34.5 in series [1], 25 in [3], 20.1 in series [5] and 30 in [7]. Further, the half-maximal inhibitory concentration (IC50) came out at 120 nM in [2], 149 nM in the series on Plasmodium falciparum [4] and 100 nM in the series with Trypanosoma cruzi [6].

Turning to `Cc1nc(C(=N)Nc2ccc(-c3ccc(-c4ccc(NC(=N)c5csc(C)n5)cc4OC(C)C)o3)c(OC(C)C)c2)cs1`, the selectivity ratio is 27.6 in [1], 6.36 in series [3], 54 in series [5] and 2.04 in series [7]. The IC50 in [2] came out at 740 nM; in the series on Plasmodium falciparum [4], 87 nM; in the series on L6, 4700 nM; in the series with Trypanosoma cruzi [6], 2300 nM.

Regarding `CC(C)Oc1cc(NC(=N)c2ncc[nH]2)ccc1-c1ccc(-c2ccc(NC(=N)c3ncc[nH]3)cc2OC(C)C)o1`, the selectivity ratio in [1] amounted to 4.32; in series [3], 26.7; in [5], 107; in [7] it was 2.67. Besides, the concentration for half-maximal inhibition (IC50) turned out to be 60 nM in series [2], 15 nM with Plasmodium falciparum [4], 1600 nM with L6 and 600 nM in the series with Trypanosoma cruzi [6].

As for `CC(=O)Nc1nc(C(=N)Nc2ccc(-c3ccc(-c4ccc(NC(=N)c5csc(NC(C)=O)n5)cc4OC(C)C)o3)c(OC(C)C)c2)cs1.Cl`, the selectivity ratio in [1] turned out to be 2.73; in series [3], 50; in series [5] it was 66.7; in series [7], 0.38. Moreover, the 50% inhibitory concentration (IC50) was found to be 12 nM in [2], 9 nM in the series on Plasmodium falciparum [4], 600 nM with L6 and 1600 nM in the series with Trypanosoma cruzi [6]. For the same molecule, in the series on Plasmodium falciparum [8], the “Ratio IC50” value turned out to be 5.

As for `CC(C)Oc1cc(NC(=N)c2ncccn2)ccc1-c1ccc(-c2ccc(NC(=N)c3ncccn3)cc2OC(C)C)o1.Cl`, the selectivity ratio in series [1] is 8.29; in series [3], 181; in series [5] it was 682; in series [7], 29. Also, the IC50 turned out to be 32 nM in series [2], 8.5 nM in the series on Plasmodium falciparum [4], 5800 nM with L6 and 200 nM with Trypanosoma cruzi [6]. Moreover, the “Ratio IC50” value is reported as 9 with Trypanosoma cruzi [9] and 5 in the series with Plasmodium falciparum [8].

As to `CC(C)Oc1cc(NC(=N)c2ccc(Br)s2)ccc1-c1ccc(-c2ccc(NC(=N)c3ccc(Br)s3)cc2OC(C)C)o1`, the IC50 in series [2] was 17000 nM; with Plasmodium falciparum [4], 914 nM; in the series with L6, > 110000 nM; in the series on Trypanosoma cruzi [6], > 110000 nM. The results for the selectivity ratio in [3] and in series [5] were > 6.47 and > 120, respectively.

`CC(C)Oc1cc(NC(=N)c2cn(C)cn2)ccc1-c1ccc(-c2ccc(NC(=N)c3cn(C)cn3)cc2OC(C)C)o1`: the selectivity ratio is 1.6 in series [1], 74.1 in [3], 148 in series [5] and 0.44 in [7]. Also, the IC50 in series [2] was found to be 108 nM; in the series with Plasmodium falciparum [4], 54 nM; with L6, 8000 nM; with Trypanosoma cruzi [6], 18000 nM.

On to `CC(C)Oc1cc(NC(=N)c2cnccn2)ccc1-c1ccc(-c2ccc(NC(=N)c3cnccn3)cc2OC(C)C)o1`, for which the selectivity ratio is 34.8 in series [1], > 16 in [3], > 234 in [5] and > 8.1 in series [7]. Besides, the half-maximal inhibitory concentration (IC50) is 8080 nM in series [2], 552 nM in the series with Plasmodium falciparum [4], > 129000 nM in the series with L6 and 16000 nM in the series on Trypanosoma cruzi [6].

Consider `CC(C)Oc1cc(NC(=N)c2cccnn2)ccc1-c1ccc(-c2ccc(NC(=N)c3cccnn3)cc2OC(C)C)o1`, for which the selectivity ratio in series [1] was found to be 1.64; in series [3], 1.06; in [5], 3.09; in [7], 1.2. Besides, the IC50 came out at 1700 nM in series [2], 582 nM with Plasmodium falciparum [4], 1800 nM in the series with L6 and 1500 nM with Trypanosoma cruzi [6].

On to `CC(C)Oc1cc(NC(=N)c2ccn(C)n2)ccc1-c1ccc(-c2ccc(NC(=N)c3ccn(C)n3)cc2OC(C)C)o1`, for which the selectivity ratio in [1] came to 1.89; in series [3], 3.21; in series [5] it was 20; in series [7] it was 0.23. In addition, the IC50 in series [2] was determined as 436 nM; in the series with Plasmodium falciparum [4], 70 nM; in the series on L6 it was 1400 nM; in the series with Trypanosoma cruzi [6], 6100 nM.

As for `O=C(Cn1ccnc1[N+](=O)[O-])NCc1ccccc1` [BENZNIDAZOLE], the figures for the half-inhibitory concentration (IC50) in the series with L6 and in the series with Trypanosoma cruzi [6] were > 150000 nM and 1870 nM, respectively. The selectivity ratio in series [7] was > 80.

Take `CC(=O)N(C)c1nc(C(=N)Nc2ccc(-c3ccc(-c4ccc(NC(=N)c5csc(N(C)C(C)=O)n5)cc4OC(C)C)o3)c(OC(C)C)c2)cs1`: the selectivity ratio in series [1] was 0.99; in [3], 10.3; in series [5], 22.6; in [7], 0.26. The IC50 in series [2] turned out to be 78 nM; in the series on Plasmodium falciparum [4] it was 35 nM; in the series on L6, 800 nM; in the series on Trypanosoma cruzi [6], 3100 nM.

On to `Cc1csc(C(=N)Nc2ccc(-c3ccc(-c4ccc(NC(=N)c5nc(C)cs5)cc4OC(C)C)o3)c(OC(C)C)c2)n1`, for which the selectivity ratio is > 12.2 in [1], > 1.55 in series [3] and > 122 in [5]. The IC50 in [2] is 78600 nM; with Plasmodium falciparum [4], 999 nM; in the series on L6, > 122000 nM; in the series with Trypanosoma cruzi [6] it was > 122000 nM; in the series on Leishmania amazonensis, > 10000 nM.

Turning to `CC(C)Oc1cc(NC(=N)c2cc(Br)cs2)ccc1-c1ccc(-c2ccc(NC(=N)c3cc(Br)cs3)cc2OC(C)C)o1`, the IC50 in series [2] is 43900 nM; with Plasmodium falciparum [4], 992 nM; in the series on L6, > 108000 nM; in the series with Trypanosoma cruzi [6], > 108000 nM. Further, the selectivity ratio in series [3] was > 2.46; in series [5] it was > 109.

As to `CC(C)Oc1cc(NC(=N)c2csc(N)n2)ccc1-c1ccc(-c2ccc(NC(=N)c3csc(N)n3)cc2OC(C)C)o1`, the selectivity ratio in series [1] stood at 2.18; in series [3], 10.4; in series [5], 94.9; in [7] it was 0.66. In addition, the IC50 worked out at 357 nM in series [2], 39 nM in the series on Plasmodium falciparum [4], 3700 nM in the series with L6 and 5600 nM in the series on Trypanosoma cruzi [6].

These data come from ChEMBL document CHEMBL3286095, “Synthesis and antiparasitic activity of new bis-arylimidamides: DB766 analogs modified in the terminal groups” (Eur J Med Chem, 2014).
